{"data": "Assay results pooled from the literature", "NTRK3": "NT-3 growth factor receptor (NTRK3, Homo sapiens, UniProt Q16288)", "CDK9 with cyclin T1": "Cyclin-dependent kinase 9, with cyclin T1 (CDK9, Homo sapiens, UniProt P50750)", "MDH2": "Malate dehydrogenase, mitochondrial (MDH2, Sus scrofa, UniProt P00346)", "PLA2G5": "Phospholipase A2 group V (PLA2G5, Homo sapiens, UniProt P39877)", "SRC": "Proto-oncogene tyrosine-protein kinase Src (SRC, Homo sapiens, UniProt P12931)", "CXCR4": "C-X-C chemokine receptor type 4 (CXCR4, Homo sapiens, UniProt P61073)", "CYP2C9": "Cytochrome P450 2C9 (CYP2C9, Homo sapiens, UniProt P11712)", "ACVR1": "Activin receptor type-1 (ACVR1, Homo sapiens, UniProt Q04771)"}
{"Compound": "CCn1ncc2c1-c1cnc(N)c(c1)O[C@H](C)c1cc(F)ccc1-c1nn(C)nc1C2", "target": "NTRK3", "read-out": "enzyme activity", "mode": "inhibitor", "IC50": "0.19 µM"}
{"Compound": "O=c1cc(-c2ccc3c(c2)OCO3)oc2c1ccc1occc12", "target": "CDK9 with cyclin T1", "read-out": "enzyme activity", "mode": "inhibitor", "technique": "ADP detection", "IC50": "31.4 µM"}
{"Compound": "COc1ccc(S(=O)(=O)Nc2ccc3oc(-c4ccc(NC(=O)C5CCN(C(C)=O)CC5)cc4)nc3c2)cc1", "target": "MDH2", "read-out": "enzyme activity", "mode": "inhibitor", "IC50": "> 62.5 µM"}
{"Compound": "CCN1CCN(Cc2ccc(NC(=O)c3ccc(C)c(NC(=O)c4cncc(-c5cccs5)c4)c3)cc2C(F)(F)F)CC1", "target": "Ephrin type-A receptor 2 (EPHA2, Homo sapiens, UniProt P29317)", "read-out": "enzyme activity", "mode": "inhibitor", "technique": "ADP detection", "IC50": "0.419 µM"}
{"Compound": "O=C(O)/C=C/c1ccc(O)c(O)c1", "target": "PLA2G5", "read-out": "enzyme activity", "mode": "inhibitor", "technique": "Ellman", "IC50": "26.8 µM"}
{"Compound": "NC(=O)c1ccc[n+]([C@@H]2O[C@H](COP(=O)([O-])OP(=O)(O)OC[C@H]3O[C@@H](n4cnc5c(N)ncnc54)[C@H](O)[C@@H]3O)[C@@H](O)[C@H]2O)c1", "target": "Poly [ADP-ribose] polymerase tankyrase-1 (TNKS, Homo sapiens, UniProt O95271)", "read-out": "enzyme activity", "mode": "inhibitor", "IC50": "395 µM"}
{"Compound": "COc1ccc2c(Oc3ccc4c(C(=O)Nc5ccccc5N)cccc4c3)ccnc2c1", "target": "SRC", "read-out": "enzyme activity", "mode": "inhibitor", "IC50": "> 0.5 µM"}
{"Compound": "CC(C)=CCC/C(C)=C/Cc1ccc[n+](CC(P(=O)([O-])O)P(=O)(O)O)c1 (stereo not drawn)", "target": "Geranylgeranyl pyrophosphate synthase (GGPS1, Homo sapiens, UniProt O95749)", "read-out": "enzyme activity", "mode": "inhibitor", "IC50": "10 µM"}
{"Compound": "[Na+].[Na+].[Na+].[O]=[V]([O-])([O-])[O-]", "target": "Tyrosine-protein phosphatase non-receptor type 6 (PTPN6, Homo sapiens, UniProt P29350)", "read-out": "enzyme activity", "mode": "inhibitor", "technique": "absorbance", "IC50": "4.4 µM"}
{"Compound": "CCc1ccc(NC(=O)c2nc(S(C)(=O)=O)ncc2N(Cc2ccccc2)Cc2ccco2)cc1", "target": "CXCR4", "read-out": "β-arrestin recruitment", "mode": "antagonist", "IC50": "13 µM"}
{"Compound": "COC(=O)C1CCN(C(=O)c2ccc(N(Cc3ccccc3)Cc3cnc4nc(N)nc(N)c4n3)cc2)CC1", "target": "CYP2C9", "read-out": "enzyme activity", "mode": "inhibitor", "technique": "luciferase", "IC50": "0.316 µM"}
{"Compound": "O=c1cc(-c2ccccc2)oc2ccc3ccccc3c12", "target": "CDK9 with cyclin T1", "read-out": "enzyme activity", "mode": "inhibitor", "technique": "ADP detection", "IC50": "> 10 µM"}
{"Compound": "O=S(=O)(Nc1ccc(-c2nc3cc(NS(=O)(=O)c4ccc(C(F)(F)F)cc4)ccc3o2)cc1)c1ccc(C(F)(F)F)cc1", "target": "MDH2", "read-out": "enzyme activity", "mode": "inhibitor", "IC50": "> 62.5 µM"}
{"Compound": "CC(=O)c1ccc(N=Nc2c(C(=O)O)cc(O)c(O)c2O)cc1", "target": "PLA2G5", "read-out": "enzyme activity", "mode": "inhibitor", "technique": "Ellman", "IC50": "7.15 µM"}
{"Compound": "N=C(N)NCCCC[C@@H]1NC(=O)CCSSC[C@@H](C(N)=O)NC(=O)[C@@H]2CCCN2C(=O)[C@H](Cc2c[nH]c3ccccc23)NC(=O)[C@H](CC(=O)O)NC(=O)CNC1=O", "target": "CXCR4", "read-out": "β-arrestin recruitment", "mode": "antagonist", "IC50": "> 30 µM"}
{"Compound": "Cc1ccc(S(=O)(=O)Nc2ccc(-c3nc4cc(NS(=O)(=O)c5ccc(C)cc5)ccc4o3)cc2)cc1", "target": "MDH2", "read-out": "enzyme activity", "mode": "inhibitor", "IC50": "> 62.5 µM"}
{"Compound": "CCS(=O)(=O)c1ncc(N(Cc2ccccc2)Cc2ccco2)c(C(=O)Nc2ccccc2F)n1", "target": "CXCR4", "read-out": "β-arrestin recruitment", "mode": "antagonist", "IC50": "50 µM"}
{"Compound": "COc1ccc(-c2nn3c(C)nnc3s2)cc1", "target": "DNA dC->dU-editing enzyme APOBEC-3A (Homo sapiens, UniProt P31941)", "read-out": "enzyme activity", "mode": "inhibitor", "IC50": "> 100 µM"}
{"Compound": "CC(=O)c1cccc(N=Nc2c(C(=O)O)cc(O)c(O)c2O)c1", "target": "PLA2G5", "read-out": "enzyme activity", "mode": "inhibitor", "technique": "Ellman", "IC50": "8.47 µM"}
{"Compound": "CC(C)NCCCC[C@H](NC(=O)[C@H]1CCC(=O)N[C@@H](Cc2ccccc2)C(=O)N[C@@H](Cc2ccc(O)cc2)C(=O)N[C@@H](CCCCNC(C)C)C(=O)N[C@H](CCCNC(=N)N)C(=O)N[C@@H](Cc2ccc3ccccc3c2)C(=O)NCC(=O)N1)C(N)=O", "target": "CXCR4", "read-out": "ligand displacement", "technique": "radioligand", "IC50": "0.0248 µM"}
{"Compound": "CCN(CC)CCOc1ccc2c(c1)C(=O)c1cc(OCCN(CC)CC)ccc1-2", "target": "Acetylcholinesterase (ACHE, Homo sapiens, UniProt P22303)", "read-out": "enzyme activity", "mode": "inhibitor", "IC50": "0.0646 µM"}
{"Compound": "COc1ccccc1S(=O)(=O)Nc1ccc(-c2nc3cc(NS(=O)(=O)c4ccccc4OC)ccc3o2)cc1", "target": "MDH2", "read-out": "enzyme activity", "mode": "inhibitor", "IC50": "> 62.5 µM"}
{"Compound": "CNC(=O)c1cc2c(Oc3ccc(NC(=O)C4(C(=O)Nc5ccc(F)cc5)CC4)cc3)ccnc2cc1OC", "target": "NTRK3", "read-out": "enzyme activity", "mode": "inhibitor", "technique": "radiometric", "IC50": "0.01 µM"}
{"Compound": "CS(=O)(=O)c1ncc(N(Cc2ccccc2)Cc2ccco2)c(C(=O)Nc2ccccc2Cl)n1", "target": "CXCR4", "read-out": "β-arrestin recruitment", "mode": "antagonist", "IC50": "40 µM"}
{"Compound": "Nc1ncnc2c1c(Cc1cccc3ccccc13)nn2CC1CCNCC1", "target": "SRC", "read-out": "enzyme activity", "mode": "inhibitor", "IC50": "> 20 µM"}
{"Compound": "COc1ccc2cc3[n+](cc2c1OC)CCc1cc2c(cc1-3)OCO2", "target": "CYP2C9", "read-out": "enzyme activity", "mode": "inhibitor", "IC50": "0.7 µM"}
{"Compound": "OCc1cc(C(O)CNCCCCCCOCCCCc2ccccc2)ccc1O (stereo not drawn)", "target": "CXCR4", "read-out": "calcium signal", "mode": "antagonist", "IC50": "38.3 µM"}
{"Compound": "O=S(=O)(Nc1ccc(-c2nc3cc(NS(=O)(=O)c4ccc(Br)cc4)ccc3o2)cc1)c1ccc(Br)cc1", "target": "MDH2", "read-out": "enzyme activity", "mode": "inhibitor", "IC50": "> 62.5 µM"}
{"Compound": "CC(C)(C)n1nc(-c2ccc3nc(OC4CC4)ccc3c2)c(C(N)=O)c1N", "target": "ACVR1", "read-out": "cell-free assay", "IC50": "> 10 µM"}
{"Compound": "Cc1ccc(CN(Cc2ccco2)c2cnc(S(C)(=O)=O)nc2C(=O)Nc2ccc(C)cc2)cc1", "target": "CXCR4", "read-out": "β-arrestin recruitment", "mode": "antagonist", "IC50": "25 µM"}
{"Compound": "CC1=C(/C=C/C(C)=C/C=C/C(C)=C/C(=O)O)C(C)(C)CCC1", "target": "Prothrombin (Rattus norvegicus, UniProt P18292)", "read-out": "enzyme activity", "mode": "inhibitor", "IC50": "163 µM"}
{"Compound": "c1ccc(-n2cc(CCN(Cc3nc(C4CC4)no3)Cc3nc(C4CC4)no3)cn2)cc1", "target": "CXCR4", "read-out": "β-arrestin recruitment", "IC50": "200 µM"}
{"Compound": "O=C(O)c1cccc(SCc2cccc(Nc3ncc4c(-c5ccc(N6CCOCC6)cc5)[nH]nc4n3)c2)c1", "target": "Cyclin-dependent kinase 1, with cyclin B (CDK1, Homo sapiens, UniProt P06493)", "read-out": "enzyme activity", "mode": "inhibitor", "IC50": "> 200 µM"}
{"Compound": "C=CC(=O)Nc1ccc(N2CCC[C@@H](Nc3ncc(Cl)c(-c4c[nH]c5ccccc45)n3)C2)c(F)c1", "target": "CDK9 with cyclin T1", "read-out": "enzyme activity", "mode": "inhibitor", "technique": "FRET", "IC50": "0.436 µM"}
{"Compound": "Cc1ccc(S(=O)(=O)Nc2ccc(-c3nc4ccc(NS(=O)(=O)c5ccc(C)cc5)cc4[nH]3)cc2)cc1", "target": "MDH2", "read-out": "enzyme activity", "mode": "inhibitor", "IC50": "> 62.5 µM"}
{"Compound": "Cc1n[nH]c2nncnc12", "target": "deoD (Escherichia coli, UniProt P0ABP8)", "read-out": "enzyme activity", "mode": "inhibitor", "pH": "pH 7", "IC50": "~700 µM"}
{"Compound": "Nc1ccc(S(=O)(=O)Nc2ccc(-c3nc4cc(NS(=O)(=O)c5ccc(N)cc5)ccc4o3)cc2)cc1", "target": "MDH2", "read-out": "enzyme activity", "mode": "inhibitor", "IC50": "> 62.5 µM"}
{"Compound": "O=C(O)/C=C\\C(=O)Nc1ccc(S(=O)(=O)Nc2ncccn2)cc1", "target": "Dipeptidyl peptidase 4 (DPP4, Homo sapiens, UniProt P27487)", "read-out": "enzyme activity", "mode": "inhibitor", "technique": "fluorescence", "IC50": "54.6 µM"}
{"Compound": "O=S(=O)(Nc1ccc(-c2nc3cc(NS(=O)(=O)c4ccc(Cl)s4)ccc3o2)cc1)c1ccc(Cl)c(C(F)(F)F)c1", "target": "MDH2", "read-out": "enzyme activity", "mode": "inhibitor", "IC50": "> 62.5 µM"}
{"Compound": "Cc1cccc(C)c1NC(=O)c1nc(S(C)(=O)=O)ncc1N(Cc1ccccc1)Cc1ccco1", "target": "CXCR4", "read-out": "β-arrestin recruitment", "mode": "antagonist", "IC50": "316 µM"}
{"Compound": "CC(C)(C)n1nc(-c2cnc3cc(OC4CC4)ccc3c2)c(C(N)=O)c1N", "target": "ACVR1", "read-out": "cell-free assay", "IC50": "> 10 µM"}
{"Compound": "Cc1cnc(-c2ccc(-c3ccc(NC(=O)Nc4c(F)cc(F)cc4F)cc3F)c3c2C(=O)NC3)[nH]1", "target": "NTRK3", "read-out": "enzyme activity", "mode": "inhibitor", "IC50": "0.0007 µM"}
